The list is not random: actives were taken first. Their share in the collection is about 1.8%.
MT1-MMP act inh – MT1-MMP (human) activation inhibition; 0.061% of 360,000 active; GFP/RFP ratio change, % at 20 µM; P50281; HT1080 RFP-PRO-GFP cells, GFP/RFP ratio fluorescence, overnight; percent of plate control window, DMSO zero;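 active = GFP/RFP ratio change of at least 30% with cell ATP level not reduced by more than half and red fluorescence within 50% of control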
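Test system: HT1080 cells expressing an RFP-PRO-GFP fluorescent reporter construct / Compound dosing: single-point 20 µM compound, 1% DMSO / Schedule: cells overnight before dosing, compound overnight, 37 °C, 5% CO2 / Evaluation: GFP/RFP fluorescence ratio / Control set: DMSO and RFP-L50D-GFP cell wells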
SKN-1 inh – blocks SKN-1 activity in C. elegans; AID 624304; 0.49% of 360,000 active; inhibition, % at 21.8 µM; C. elegans VP596 Pgst-4::GFP/RFP ratio, acrylamide-induced, 24 h;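 active = interference check ratio from 0.5 to 1.5 plus GFP to RFP signal ratio inhibition reaching or exceeding a fixed threshold, cut at about 30% in these data, passing the limit was not always enough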
PABP1 MLLE inh – inhibitors of microRNA-mediated deadenylation, human PABP1 MLLE binding. GST-MLLE / FITC-PAM2 fluorescence polarization. P11940. inhibition, % at 20 µM. 0.36% of 360,000 active; in the data active = inhibition above about 35%, passing the limit was not always enough;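 note: plate controls were DMSO wells with GST-MLLE for no effect and wells lacking GST-MLLE protein for full effect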
Target sequence (P11940 whole entry, looked up): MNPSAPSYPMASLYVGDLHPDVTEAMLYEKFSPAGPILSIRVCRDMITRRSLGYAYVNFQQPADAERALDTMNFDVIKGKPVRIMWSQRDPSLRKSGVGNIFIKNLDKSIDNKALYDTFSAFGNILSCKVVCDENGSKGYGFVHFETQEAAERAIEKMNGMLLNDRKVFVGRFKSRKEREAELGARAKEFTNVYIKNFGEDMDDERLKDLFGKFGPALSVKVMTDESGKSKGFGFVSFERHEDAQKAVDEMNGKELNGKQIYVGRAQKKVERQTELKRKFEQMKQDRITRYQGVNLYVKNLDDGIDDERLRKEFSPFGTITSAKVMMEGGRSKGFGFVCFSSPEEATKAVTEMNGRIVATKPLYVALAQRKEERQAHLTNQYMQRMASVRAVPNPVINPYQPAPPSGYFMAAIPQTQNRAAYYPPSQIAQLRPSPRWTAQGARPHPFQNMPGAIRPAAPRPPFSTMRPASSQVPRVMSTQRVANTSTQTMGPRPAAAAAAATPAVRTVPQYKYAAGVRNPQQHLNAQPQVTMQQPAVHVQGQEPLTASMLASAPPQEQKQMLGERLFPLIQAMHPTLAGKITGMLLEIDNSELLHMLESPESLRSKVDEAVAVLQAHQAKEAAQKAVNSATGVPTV
eIF4H inh – inhibitors of RNA binding by human eIF4H; Q15056; eIF4H fluorescence polarization binding assay; inhibition, % at 35 µM; 0.94% of 290,000 active; AID 2012;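 note: calls also rest on retests at 20 µM and on dose response follow-up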
PABP polyA inh – PABP-poly(A) binding inhibition; PABP-poly(A) RNA binding, fluorescence polarization; calls only at 35 µM; 1% of 290,000 active; AID 2014;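 note: calls also rest on retests at 20 µM and on dose response follow-up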
The depositor's hits bear a star; i = inactive; ? = inconclusive; / = no result given; + = active, no number. Unless noted, the rule behind the calls is not given here.

SMILES	MT1-MMP act inh	SKN-1 inh	PABP1 MLLE inh	eIF4H inh	PABP polyA inh
S=c1cn[nH]c2ccccc12	-4	20	35	/	/
Cc1ccc(NC(=O)Cn2ncc(Cl)c(Cl)c2=O)cc1S(=O)(=O)N1CCCCC1	0	-9	-32	/	/
Cc1cccc(C)c1OCC(=O)N/N=C/c1cc2c(cc1[N+](=O)[O-])OCO2	-4	8	-1	-2	i
CC(=O)Nc1sc(C)c(C)c1C(=O)OCC(=O)NC(C)c1ccccc1 (stereo unspecified)	7	3	-8	/	/
c1ccc2sc(SCc3ccc(-c4nnco4)cc3)nc2c1	2	54*	-11	-6	i
CSc1cccc(NC(=O)C2C3C=CC4(O3)C2C(=O)N(CCN2CCOCC2)C4C(=O)NC2CCCCC2)c1 (stereo unspecified)	1	37*	12	-14	i
O=c1ccc2cc(S(=O)(=O)N3CCN(c4cc(Cl)ccc4Cl)CC3)ccc2o1	-5	13	-3	-4	i
O=c1cc(-c2ccc([N+](=O)[O-])cc2)nc2cc(-c3ccc(F)cc3)[nH]n12	7	0	8	63	+
O=C(O)c1ccc2c(c1)C(=O)/C(=C/c1ccccc1)C2=O	-12	14	40*	83	i
N=c1c(C(=O)NC2CCCC2)cc2c(=O)n3ccccc3nc2n1C1CCCC1	0	-3	-6	-2	i
CC(C)(C)c1ccc(C2=CSC3=NCCN23)cc1	-5	48*	10	-4	i
CCC(c1ccccc1)c1noc(CCN(CC)CC)n1 (stereo unspecified)	-3	4	-6	/	/
CC(=O)c1ccc(NC(=O)CC2Nc3cccc4cccc(c34)NC2=O)cc1 (stereo unspecified)	2	6	6	?	?
O=C(O)C1CCN(C(=O)c2ccc3c(c2)OCO3)CC1	0	-4	-6	-3	i
COc1ccc(NC(=O)c2cccc(S(=O)(=O)N3CCOCC3)c2)cn1	-5	16	19	73*	+
Nc1ccc2c(O)cc(S(=O)(=O)O)cc2c1	-6	11	49*	/	/
O=C1N(C2CCCC2)C[C@@H]2C[C@@H](c3cn[nH]c3-c3ccc(Cl)cc3)N3CCC[C@@]123	-7	5	-6	4	+
CC(C)(CNC(=O)C1c2ccccc2-c2ccccc21)N1CCOCC1	-4	8	2	-3	i
Cc1ccc(Cl)cc1N1C(=O)CC(Sc2ccccc2N)C1=O (stereo unspecified)	3	14	-5	/	/
CCc1ccc(NCc2nc(-c3ccccc3)no2)cc1	8	42*	-6	-9	i
CCc1ccc(CCC(=O)Nc2ccc(OC)cc2)o1	0	9	-8	-6	i
CC(=O)Nc1ccc(C(=O)OCC(=O)N(c2ccccc2)C2CCCCC2)cc1	-1	1	-50	/	/
CCOC(=O)Cc1c(C)nc(N)[nH]c1=O	4	-5	17	-2	i
COc1ccc(-c2cc(C(=O)N3CCN(c4ccccc4)CC3)c3ccccc3n2)cc1	-6	-1	11	57*	+
Cc1ccc(-c2csc3nc(CN(C)Cc4ccccc4)[nH]c(=O)c23)cc1	-7	15	-28	98*	+
SMILES	MT1-MMP act inh	SKN-1 inh	PABP1 MLLE inh	eIF4H inh	PABP polyA inh
COc1cc(SC)ccc1C(=O)Nc1nccs1	-2	44*	1	-6	i
CN(C)c1ccc(N/C=C/C(=O)c2ccc(F)cc2)cc1	-13	11	-69	47*	+
C=CC[C@H]1C=C[C@@H](C(C(=O)OC)C(=O)OC)CN1C(C)=O	3	7	3	/	/
Nc1ccc2c(c1)C/C(=C/c1ccco1)C2=O	-10	4	-31	93*	+
C[C@H](NS(=O)(=O)c1ccc2c(c1)OCCCO2)C(=O)N1CCN(c2ccc(F)cc2)CC1	1	-3	41*	/	/
Cc1ccccc1N=C/C=C1/C=C(c2ccccc2)OC(C)(C)O1	-10	-2	-25	4	i
N#CC1=C2SCN(c3ccccc3)CN2C(=O)CC1c1c(Cl)cccc1Cl (stereo unspecified)	0	-1	-6	-2	i
